Assay results published in ChEMBL document CHEMBL1671807, “Structure-activity relations on [1-(3,5-difluoro-4-hydroxyphenyl)-1H-pyrrol-3-yl]phenylmethanone. The effect of methoxy substitution on aldose reductase inhibitory activity and selectivity” (Bioorg Med Chem, 2011).

Biological target: Aldo-keto reductase family 1 member B1 (Rattus norvegicus, UniProt P07943)
Experiment: Inhibition of rat lens ALR2
Type: tissue-based, Lens of camera-type eye
Conditions: not given
How it was run: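 Partially purified rat lens enzyme (water homogenate, supernatant after 40% ammonium sulfate). NADPH consumption read at 340 nm with D,L-glyceraldehyde as substrate at 30 °C. Compounds dissolved in 10% aqueous NaHCO3 and tested at five concentrations. IC50 from least-squares fit of the linear part of the log dose–response curve; triplicate.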

First: COc1cccc(C(=O)c2ccn(-c3cc(F)c(O)c(F)c3)c2)c1
Second: COc1ccc(C(=O)c2ccn(-c3cc(F)c(O)c(F)c3)c2)cc1
The IC50 of the first is 2.5-fold lower: 9.93 µM for the first, 24.9 µM for the second. The first is the more potent here.

`O=C(c1ccccc1)c1ccn(-c2ccc(F)c(O)c2F)c1` and `O=C(c1ccccc1)c1cccn1-c1cc(F)c(O)c(F)c1` are within 1.5-fold of each other in IC50: 1.26 µM for the first, 1.06 µM for the second.

Compared with `COc1ccc(C(=O)c2cccn2-c2cc(F)c(O)c(F)c2)cc1`, `COc1cccc(C(=O)c2cccn2-c2cc(F)c(O)c(F)c2)c1` is 3-fold higher in IC50: 0.39 µM for the first, 1.18 µM for the second.

Tested on: not listed separately
Experiment: Inhibition of rat kidney ALR1
Conditions: not given
How it was run: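 Enzyme partially purified from Fischer-344 rat kidney by ammonium sulfate fractionation (40/50/75%) and DEAE treatment, with no detectable ALR2 activity. NADPH consumption followed at 340 nm with D-glucuronate substrate at 37 °C. Compounds in 10% aqueous NaHCO3, five concentrations. IC50 from least-squares fit of the linear part of the log dose–response; triplicate.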

Compared with `COc1cccc(C(=O)c2ccn(-c3cc(F)c(O)c(F)c3)c2)c1`, `COc1ccc(C(=O)c2ccn(-c3cc(F)c(O)c(F)c3)c2)cc1` is higher in IC50: 51.8 µM for the first, greater than 100 µM for the second.

First: O=C(c1ccccc1)c1ccn(-c2ccc(F)c(O)c2F)c1
Second: O=C(c1ccccc1)c1ccn(-c2cc(F)c(O)c(F)c2)c1
The IC50 of the first is 8.3-fold lower: 1.61 µM for the first, 13.4 µM for the second. The first is the more potent here.

First: O=C(c1ccccc1)c1cccn1-c1cc(F)c(O)c(F)c1
Second: COc1cccc(C(=O)c2cccn2-c2cc(F)c(O)c(F)c2)c1
The IC50 of the first is 5.1-fold lower: 4.6 µM for the first, 23.5 µM for the second.

`COc1ccc(C(=O)c2cccn2-c2cc(F)c(O)c(F)c2)cc1` showed an IC50 of 27.8 µM.

Organism: Rattus norvegicus
Experiment: Selectivity index, ratio of IC50 for rat kidney ALR1 to IC50 for rat lens ALR2
Type: tissue-based
Conditions: Lens of camera-type eye
How it was run: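 Ratio of IC50 values: rat kidney enzyme assayed with D-glucuronate at 37 °C, rat lens enzyme with D,L-glyceraldehyde at 30 °C. Both read as NADPH consumption at 340 nm, five compound concentrations, IC50 from the linear part of the log dose–response curve, triplicate.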

`COc1cccc(C(=O)c2ccn(-c3cc(F)c(O)c(F)c3)c2)c1` and `COc1ccc(C(=O)c2ccn(-c3cc(F)c(O)c(F)c3)c2)cc1` cannot be ordered by Ratio IC50: 5.2 for the first, greater than 4 for the second.

Compared with `O=C(c1ccccc1)c1ccn(-c2ccc(F)c(O)c2F)c1`, `O=C(c1ccccc1)c1ccn(-c2cc(F)c(O)c(F)c2)c1` is higher in Ratio IC50: 1.3 for the first, 33.8 for the second.

Compared with `O=C(c1ccccc1)c1cccn1-c1cc(F)c(O)c(F)c1`, `COc1cccc(C(=O)c2cccn2-c2cc(F)c(O)c(F)c2)c1` is higher in Ratio IC50: 4.3 for the first, 19.9 for the second.

`COc1ccc(C(=O)c2cccn2-c2cc(F)c(O)c(F)c2)cc1` showed a Ratio IC50 of 71.6.

Tested on: not listed separately
Experiment: Antioxidant activity assessed as inhibition of AAPH-induced lipid peroxidation of DOPC liposomes
Type: functional
Conditions: not given
How it was run: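 Unilamellar DOPC liposomes, 0.8 mM final, in 20 mM phosphate buffer pH 7.4, incubated with compound at 10–300 µM and AAPH (10 mM final) at 50 °C for 80 min. Lipids extracted with CHCl3/MeOH 2:1 containing 0.05% BHT. Hydroperoxides read by the thiocyanate method at 500 nm against a cumene hydroperoxide calibration. IC50 from the linear part of the semilog inhibition plot; triplicate.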

Molecule `COc1ccc(C(=O)c2cccn2-c2cc(F)c(O)c(F)c2)cc1` has an IC50 of 35.8 µM.

Tested on: not listed separately
Experiment: Inhibition of glucose-induced sorbitol accumulation in rat lens at 100 uM (Rbv = 643.5+/-133 nmol/g)
Type: functional, Lens of camera-type eye
Conditions: not given

In the case of `COc1ccc(C(=O)c2cccn2-c2cc(F)c(O)c(F)c2)cc1`, the Activity is reported as 203.5 nmol/g.
